ChEMBL document CHEMBL1129265, “Synthesis and characterization of pseudopeptide bradykinin B2 receptor antagonists containing the 1,3,8-triazaspiro[4.5]decan-4-one ring system” (J Med Chem, 1996)

Key:
B2 bradykinin receptor = molecular target: T1, B2 bradykinin receptor (Homo sapiens, UniProt P30411); experiment: Affinity to human Bradykinin receptor B2 in CHO cell membranes determined by displacement of [3H]-NPC 17731
T1 sequence (P30411 whole entry): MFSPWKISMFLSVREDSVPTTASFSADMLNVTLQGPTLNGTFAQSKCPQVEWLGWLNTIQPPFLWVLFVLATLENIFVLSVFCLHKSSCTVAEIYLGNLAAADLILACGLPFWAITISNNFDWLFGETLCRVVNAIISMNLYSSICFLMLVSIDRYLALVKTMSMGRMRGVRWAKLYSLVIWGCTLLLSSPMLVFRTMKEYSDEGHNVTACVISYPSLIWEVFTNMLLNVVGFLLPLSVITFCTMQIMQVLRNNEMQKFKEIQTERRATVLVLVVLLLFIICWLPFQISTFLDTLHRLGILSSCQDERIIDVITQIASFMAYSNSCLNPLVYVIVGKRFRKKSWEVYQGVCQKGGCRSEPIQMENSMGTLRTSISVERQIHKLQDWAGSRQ
Method in brief: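 Membranes from CHO/K cells transfected with human B2 receptor, grown in Ham's F12 with 10% FBS and 500 ug/mL G418. Buffer: 25 mM TES, 1 mM 1,10-phenanthroline, pH 6.8, with bacitracin and 0.1% BSA. Competition versus [3H]NPC-17731, 15 pM final. 1 uM bradykinin defines nonspecific binding. 90 min at 25 °C, then filtration on PEI-soaked GF/B and scintillation counting. n=3.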

Rattus norvegicus = species: Rattus norvegicus; experiment: Pharmacological profile in bradykinin induced assay in rats ([…] in rats); type: functional
Method in brief: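 Anesthetized Sprague–Dawley rats, carotid mean arterial pressure, jugular iv dosing, tracheotomy. After 30 min stabilization, three bradykinin injections (12 ug/kg iv, 5 min apart) set baseline hypotension. Test agent is given iv 10–15 min later, followed 5 min after by bradykinin challenge. Successive increasing doses give a cumulative dose–response; ED50 reported, n=4.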

Oryctolagus cuniculus = species: Oryctolagus cuniculus; experiment: Pharmacological profile in bradykinin induced assay in rabbits ([…]); type: functional
Method in brief: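 Male New Zealand white rabbits, 1.5–2.0 kg, acepromazine premedicated, pentobarbital anesthetized. Carotid catheter records mean arterial pressure continuously. Three bolus bradykinin doses (1 ug/kg iv) set baseline. Antagonist in saline is then given iv at rising doses (0.03–1000 ug/kg), each followed after 5 min by a bradykinin bolus. Percent inhibition of hypotension per animal; ED50 by probit; n=4.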

SMILES	Ki (B2 bradykinin receptor)	ED50 (Rattus norvegicus)	ED50 (Oryctolagus cuniculus)
CCCN1CN(CC(C)=O)C(=O)C12CCN(C)CC2	27 nM	–	–
CC(=O)CN1CN(CCc2ccccc2)C2(CCN(C)CC2)C1=O	0.15 nM	–	–
CC(=O)CN1CN(CC2CCCCC2)C2(CCN(C)CC2)C1=O	6.8 nM	–	–
CC(=O)CN1CN(C2CCCCC2)C2(CCN(C)CC2)C1=O	0.57 nM	600 µg/kg	8.6 µg/kg
CC(=O)CN1CN(c2ccccc2)C2(CCN(C)CC2)C1=O	7.7 nM	400 µg/kg	22.1 µg/kg
CC(=O)CN1CN(c2ccc(C)cc2)C2(CCN(C)CC2)C1=O	6.3 nM	–	–
